Reference: ChEMBL document CHEMBL1122189, “Preliminary studies of mesoionic 3-(substituted-aryl)-psi-oxatriazoles as potential antihypertensive agents” (1982)

Columns and labels:
[1] = test system: Rattus norvegicus; assay: Hypotensive response (systolic blood pressure) was determined at 30 minutes for a dose of 10 mg/kg administered and 1 mL of corn oil in rat; format: functional, Artery
Method in brief: (§1)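 Male Sprague–Dawley rats (250-350 g), femoral artery cannulated under sodium pentobarbital (35 mg/kg ip), restrained supine. Heparin–saline injected into the cannula before recording. Single oral gavage dose in corn oil. Systolic and diastolic pressure taken 30 min after dosing, given as mean (±SE) percent decrease from base line, base line being pressure of animals given 1 mL corn oil.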

[2] = test system: Rattus norvegicus; assay: Hypotensive response (diastolic blood pressure) was determined at 30 minutes for a dose 10 mg/kg administered and 1 mL of corn oil in rat; format: functional, Artery; method in brief: as §1
[3] = test system: Rattus norvegicus; assay: Hypotensive response for decrease in blood pressure was determined for a dose 10 mg/kg of in rat; format: functional
Method in brief: (§2)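 Male Sprague–Dawley rats (250-350 g), femoral artery cannulated under sodium pentobarbital (35 mg/kg ip); pressure recorded by transducer after recovery from anesthesia. Oral gavage in under 1 mL corn oil, doses 1-90 mg/kg; vehicle controls got 1 mL corn oil. Recorded continuously for 30 min, then at intervals. Result is mean (±SE) percent decrease in […] from post-anesthesia base line over the first hour.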

[4] = test system: Rattus norvegicus; assay: Hypotensive response for decrease in blood pressure was determined for a dose 25 mg/kg of in rat; format: functional; method in brief: as §2
[5] = test system: Rattus norvegicus; assay: Hypotensive response for decrease in blood pressure was determined for a dose 0 mg/kg + 1 mL corn oil in rat; format: functional; method in brief: as §2
[6] = test system: Rattus norvegicus; assay: Hypotensive response for decrease in blood pressure was determined for a dose 45 mg/kg of in rat; format: functional; method in brief: as §2
[7] = test system: Rattus norvegicus; assay: Hypotensive response for decrease in blood pressure was determined for a dose 90 mg/kg of in rat; format: functional; method in brief: as §2
[8] = test system: Rattus norvegicus; assay: Hypotensive response for decrease in blood pressure was determined for a dose 3 mg/kg of in rat; format: functional; method in brief: as §2
[9] = test system: Rattus norvegicus; assay: Hypotensive response for decrease in blood pressure was determined for a dose 1 mg/kg of in rat; format: functional; method in brief: as §2
[10] = test system: Rattus norvegicus; assay: Hypotensive response for decrease in blood pressure was determined for a dose 15 mg/kg of in rat; format: functional; method in brief: as §2

SMILES | Decrease in blood pressure [1] [%] | Decrease in blood pressure [2] [%] | further results
[O-]c1n[n+](-c2ccccc2)no1 | 51.7 | 52.3 | 
[O-]c1n[n+](-c2ccc(Cl)cc2)no1 | 47 | 47.9 | 
Cc1ccc(-[n+]2noc([O-])n2)cc1 | 28.5 | 27.5 | Decrease in blood pressure [3]: 28%; Decrease in blood pressure [4]: 48.1%; Decrease in blood pressure [5]: 0%; Decrease in blood pressure [6]: 53%; Decrease in blood pressure [7]: 75.3%; Decrease in blood pressure [8]: 23.5%; Decrease in blood pressure [9]: 13.9%; Decrease in blood pressure [10]: 37.6%
[O-]c1n[n+](-c2c(Cl)cccc2Cl)no1 | 11.5 | 8.3 | 
COc1ccc(-[n+]2noc([O-])n2)cc1 | 22.2 | 20 | 
[O-]c1n[n+](-c2ccc(Cl)c(Cl)c2)no1 | 31.7 | 30.9 | 
O=[N+]([O-])c1ccc(-[n+]2noc([O-])n2)cc1 | 24.8 | 23.8 | 
